# Measurements reported in ChEMBL document CHEMBL2086249, “Use of small-molecule crystal structures to address solubility in a novel series of G protein coupled receptor 119 agonists: optimization of a lead and in vivo evaluation” (J Med Chem, 2012).
# How the values were obtained:
# physchem = conditions: pH 7.4
# [1] = Apparent permeability across apical to basolateral side of human Caco2 cells at 10 uM; format: ADME, cell-based; conditions: Caco-2
# [2] = Hydrolytic stability of the compound at pH 1 to 10; format: physicochemical; conditions: buffer
# [3] = Plasma clearance in C57BL6 mouse at 2 mg/kg, iv and 5 mg/kg, po; format: ADME, organism-based
# Procedure, shortened: (§1)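 IV dose 2 mg/kg in 5% DMSO/95% (hydroxypropyl)-β-cyclodextrin; oral dose given as suspension in aqueous 0.1% pluronic F127, 5 mg/kg for mouse and rat, 13 mg/kg for dog. Dose volumes 5 mL/kg (mouse, rat) and 2 mL/kg (dog). Animals were C57BL6 mice, Han Wistar rats and beagle dogs.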
# [4] = Plasma clearance in Han Wistar rat at 2 mg/kg, iv and 5 mg/kg, po; format: ADME, organism-based
# Procedure, shortened: as §1
# [5] = Plasma clearance in Beagle dog at 2 mg/kg, iv and […] mg/kg, po; format: ADME, organism-based, Canis lupus familiaris
# [6] = Volume of distribution at steady state in C57BL6 mouse at 2 mg/kg, iv and 5 mg/kg, po; format: ADME, organism-based; conditions: in vivo, read-out: Vdss
# Procedure, shortened: as §1
# [7] = Volume of distribution at steady state in Beagle dog at 2 mg/kg, iv and 13 mg/kg, po; format: ADME, organism-based, Canis lupus familiaris; conditions: in vivo, read-out: Vdss
# Procedure, shortened: as §1
# [8] = Volume of distribution at steady state in Han Wistar rat at 2 mg/kg, iv and 5 mg/kg, po; format: ADME, organism-based; conditions: in vivo, read-out: Vdss
# Procedure, shortened: as §1
# [9] = Half life in C57BL6 mouse at 5 mg/kg, po; format: ADME, organism-based; set-up: dose 5 mg/kg, route oral; conditions: in vivo
# Procedure, shortened: (§2)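 Single-dose PK in C57BL6 mice, Han Wistar rats and beagle dogs. Intravenous 2 mg/kg in 5% DMSO/95% (hydroxypropyl)-β-cyclodextrin. Oral dosing as a suspension in aqueous 0.1% (w/v) pluronic F127, at 5 mg/kg for mouse and rat and 13 mg/kg for dog. Dose volume 5 mL/kg for rodents and 2 mL/kg for dog.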
# [10] = Half life in Han Wistar rat at 5 mg/kg, po; format: ADME, organism-based; set-up: dose 5 mg/kg, route oral; conditions: in vivo
# Procedure, shortened: as §2
# [11] = Half life in Beagle dog at 13 mg/kg, po; format: ADME, organism-based, Canis lupus familiaris; set-up: dose 13 mg/kg, route oral; conditions: in vivo
# Procedure, shortened: as §2
# [12] = Half life in C57BL6 mouse at 2 mg/kg, iv; format: ADME, organism-based; set-up: dose 2 mg/kg, route intravenous; conditions: in vivo
# Procedure, shortened: as §2
# [13] = Half life in Han Wistar rat at 2 mg/kg, iv; format: ADME, organism-based; set-up: dose 2 mg/kg, route intravenous; conditions: in vivo
# Procedure, shortened: as §2
# [14] = Half life in Beagle dog at 2 mg/kg, iv; format: ADME, organism-based, Canis lupus familiaris; set-up: dose 2 mg/kg, route intravenous; conditions: in vivo
# Procedure, shortened: as §2
# [15] = Oral bioavailability in C57BL6 mouse at 5 mg/kg; format: ADME, organism-based; conditions: in vivo
# Procedure, shortened: as §1
# [16] = Oral bioavailability in Han Wistar rat at 5 mg/kg; format: ADME, organism-based; conditions: in vivo
# Procedure, shortened: as §1
# [17] = Oral bioavailability in Beagle dog at 13 mg/kg; format: ADME, organism-based, Canis lupus familiaris; conditions: in vivo
# Procedure, shortened: as §2
# [18] = Intrinsic clearance in mouse hepatocytes assessed per million cells; format: ADME, cell-based, Hepatocyte; conditions: read-out: CLH
# [19] = Intrinsic clearance in rat hepatocytes assessed per million cells; format: ADME, cell-based, Hepatocyte; conditions: read-out: CLH
# [20] = Intrinsic clearance in dog hepatocytes assessed per million cells; format: ADME, cell-based, Canis lupus familiaris, Hepatocyte; conditions: read-out: CLH
# [21] = Drug excretion in bile-duct cannulated Han Wistar rat bile; format: ADME; conditions: in vivo
# [22] = Drug excretion in bile-duct cannulated Han Wistar rat urine; format: ADME; conditions: in vivo
# [23] = Cmax in C57BL6 mouse at 5 mg/kg; format: ADME, organism-based; set-up: dose 5 mg/kg; conditions: in vivo
# [24] = Cmax in C57BL6 mouse at 30 mg/kg; format: ADME, organism-based; set-up: dose 30 mg/kg; conditions: in vivo
# [25] = Cmax in C57BL6 mouse at 100 mg/kg; format: ADME, organism-based; set-up: dose 100 mg/kg; conditions: in vivo
# [26] = Cmax in Han Wistar rat at 5 mg/kg; format: ADME, organism-based; set-up: dose 5 mg/kg; conditions: in vivo
# [27] = Cmax in Han Wistar rat at 100 mg/kg; format: ADME, organism-based; set-up: dose 100 mg/kg; conditions: in vivo
# [28] = Cmax in Beagle dog at 1 mg/kg; format: ADME, organism-based, Canis lupus familiaris; set-up: dose 1 mg/kg; conditions: in vivo
# [29] = Cmax in Beagle dog at 5 mg/kg; format: ADME, organism-based, Canis lupus familiaris; set-up: dose 5 mg/kg; conditions: in vivo
# [30] = Cmax in Beagle dog at 10 mg/kg; format: ADME, organism-based, Canis lupus familiaris; set-up: dose 10 mg/kg; conditions: in vivo
# [31] = Cmax in Beagle dog at 50 mg/kg; format: ADME, organism-based, Canis lupus familiaris; set-up: dose 50 mg/kg; conditions: in vivo
# [32] = AUC (0 to 12 hrs) in C57BL6 mouse at 5 mg/kg; format: ADME, organism-based; set-up: time < 12 hr, dose 5 mg/kg; conditions: plasma
# [33] = AUC (0 to 6 hrs) in C57BL6 mouse at 30 mg/kg; format: ADME, organism-based; set-up: time < 6 hr, dose 30 mg/kg; conditions: plasma
# [34] = AUC (0 to 12 hrs) in C57BL6 mouse at 100 mg/kg; format: ADME, organism-based; set-up: time < 12 hr, dose 100 mg/kg; conditions: plasma
# [35] = AUC (0 to 24 hrs) in Han Wistar rat at 5 mg/kg; format: ADME, organism-based; set-up: time < 24 hr, dose 5 mg/kg; conditions: plasma
# [36] = AUC (0 to 24 hrs) in Han Wistar rat at 100 mg/kg; format: ADME, organism-based; set-up: time < 24 hr, dose 100 mg/kg; conditions: plasma
# [37] = AUC (0 to 24 hrs) in Beagle dog at 1 mg/kg; format: ADME, organism-based, Canis lupus familiaris; set-up: time < 24 hr, dose 1 mg/kg; conditions: plasma
# [38] = AUC (0 to 24 hrs) in Beagle dog at 5 mg/kg; format: ADME, organism-based, Canis lupus familiaris; set-up: time < 24 hr, dose 5 mg/kg; conditions: plasma
# [39] = AUC (0 to 24 hrs) in Beagle dog at 10 mg/kg; format: ADME, organism-based, Canis lupus familiaris; set-up: time < 24 hr, dose 10 mg/kg; conditions: plasma
# [40] = AUC (0 to 24 hrs) in Beagle dog at 50 mg/kg; format: ADME, organism-based, Canis lupus familiaris; set-up: time < 24 hr, dose 50 mg/kg; conditions: plasma
smiles,measurement,setting,value
C[C@@H]1CN(C(=O)OC(C)(C)C)CCN1c1ncc(OCc2ccc(-n3cnnn3)cc2)cn1,logD,physchem; octanol/phosphate buffer,> 4.3
C[C@@H]1CN(C(=O)OC(C)(C)C)CCN1c1ncc(OCc2ccc(S(C)(=O)=O)cc2F)cn1,logD,physchem; octanol/phosphate buffer,3.7
C[C@@H]1CN(C(=O)OC(C)(C)C)CCN1c1ncc(OCc2ccc(S(C)(=O)=O)cc2C#N)cn1,logD,physchem; octanol/phosphate buffer,3.3
C[C@@H]1CN(C(=O)OC(C)(C)C)CCN1c1ncc(OCc2ccc(S(C)(=O)=O)cn2)cn1,logD,physchem; octanol/water,3
CC(C)(C)OC(=O)N1CCN(c2ncc(OCc3ccncc3)cn2)CC1,logD,physchem; octanol/phosphate buffer,3.4
Cc1cc(COc2cnc(N3CCN(C(=O)OC(C)(C)C)CC3)nc2)ccn1,logD,physchem; octanol/phosphate buffer,3.7
Cc1cnccc1COc1cnc(N2CCN(C(=O)OC(C)(C)C)CC2)nc1,logD,physchem; octanol/water,3.8
COc1cnccc1COc1cnc(N2CCN(C(=O)OC(C)(C)C)CC2)nc1,logD,physchem; octanol/phosphate buffer,3.8
CC(C)(C)OC(=O)N1CCN(c2ncc(OCc3ccncc3F)cn2)CC1,logD,physchem; octanol/phosphate buffer,3.6
CC(C)(C)OC(=O)N1CCN(c2ncc(OCc3ccncc3C#N)cn2)CC1,logD,physchem; octanol/phosphate buffer,2.8
Cc1cnccc1COc1cnc(N2CCN(C(=O)OC(C)(C)C)C[C@H]2C)nc1,logD,physchem; octanol/phosphate buffer,3.8
C[C@@H]1CN(C(=O)OCC(F)(F)F)CCN1c1ncc(OCc2ccncc2C#N)cn1,logD,physchem; octanol/phosphate buffer,3
C[C@@H]1CN(c2ncc(F)cn2)CCN1c1ncc(OCc2ccncc2C#N)cn1,logD,physchem; octanol/phosphate buffer,3.4
CC(C)c1nc(N2CCN(c3ncc(OCc4ccncc4C#N)cn3)[C@H](C)C2)no1,Papp A→B at 10 µM,[1],85 ×10⁻⁶ cm/s
same,Stability,[2],Stable
same,clearance,[3],49 mL/min/kg
same,clearance,[4],28 mL/min/kg
same,clearance,[5],3.6 mL/min/kg
same,Vd,[6],2.4 L/kg
same,Vd,[7],4.1 L/kg
same,Vd,[8],5.1 L/kg
same,half-life,[9],60 min
same,half-life,[10],360 min
same,half-life,[11],300 min
same,half-life,[12],60 min
same,half-life,[13],180 min
same,half-life,[14],660 min
same,bioavailability,[15],22%
same,bioavailability,[16],29%
same,bioavailability,[17],24%
same,hepatocyte CLint,[18],67 µL/min/1e6 cells
same,hepatocyte CLint,[19],29 µL/min/1e6 cells
same,hepatocyte CLint,[20],5.6 µL/min/1e6 cells
same,Drug excretion,[21],Active
same,Drug excretion,[22],Active
same,Cmax,[23],400 nM
same,Cmax,[24],3.5 µM
same,Cmax,[25],14 µM
same,Cmax,[26],700 nM
same,Cmax,[27],6.3 µM
same,Cmax,[28],600 nM
same,Cmax,[29],2500 nM
same,Cmax,[30],1300 nM
same,Cmax,[31],10 µM
same,AUC(0-t) at 12 h,[32],0.7 µM·h
same,AUC(0-t) at 6 h,[33],6.4 µM·h
same,AUC(0-t) at 12 h,[34],42 µM·h
same,AUC(0-t) at 24 h,[35],2.7 µM·h
same,AUC(0-t) at 24 h,[36],97 µM·h
same,AUC(0-t) at 24 h,[37],4 µM·h
same,AUC(0-t) at 24 h,[38],14 µM·h
same,AUC(0-t) at 24 h,[39],11 µM·h
same,AUC(0-t) at 24 h,[40],119 µM·h
same,logD,physchem; octanol/phosphate buffer,3.3
C[C@@H]1CN(c2noc(C3CC3)n2)CCN1c1ncc(OCc2ccncc2C#N)cn1,logD,physchem; octanol/phosphate buffer,3.1
C[C@@H]1CN(c2noc(C(F)(F)F)n2)CCN1c1ncc(OCc2ccncc2C#N)cn1,logD,physchem; octanol/phosphate buffer,4
C[C@@H]1CN(c2noc(C(F)F)n2)CCN1c1ncc(OCc2ccncc2C#N)cn1,logD,physchem; octanol/water,2.9
C[C@@H]1CN(c2nc(C3CC3)no2)CCN1c1ncc(OCc2ccncc2C#N)cn1,logD,physchem; octanol/phosphate buffer,3.5
C[C@@H]1CN(c2nc(C(F)(F)F)no2)CCN1c1ncc(OCc2ccncc2C#N)cn1,logD,physchem; octanol/water,3.1
